High-throughput results from PubChem.
Most compounds without a hit are left out; they make up all but 2.3% or so of the library.
Statin myotox sup = suppressors of simvastatin-induced myotoxicity in C2C12 myotubes | ATP luminescence, 48 h; scaled: DMSO 0, geranylgeraniol control 100 | actives 0.78% (n = 330,000) | rescue of ATP level, % at 7.49 µM;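 active means mean ATP rescue above about 67%, or every replicate alone reaching that limit, limit read from the data, passing the limit was not always enough; inconclusive means no clear call, values can overlap the other calls; inactive means mean under the limit and some replicate under it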;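 further: myotubes were challenged with 10 µM simvastatin during compound exposure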
DENV2 CPE = protects cells from dengue virus 2 cytopathic effect | DENV2-infected cells, cytopathic effect rescue, plate reader | actives 1.7% (n = 350,000) | AID 651640 | CPE inhibition, % at 9.99 µM; in the data active means CPE inhibition above about 20%, passing the limit was not always enough; inconclusive means no clear call, values can overlap the other calls; tested in BHK-21 cells;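 further: 0% = median of neutral control wells and 100% = median of positive control wells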
ERp5 block = ERp5 (human) disulfide isomerase inhibition; Q15084; AID 651711; inhibition, % at 9.99 µM; actives 0.05% (n = 350,000); ERp5 insulin aggregation, absorbance 650 nm, 90 min;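 active means mean replicate inhibition above about 25%, with every replicate also reaching it, limit read from the data, passing the limit was not always enough; inconclusive means only one of those two criteria met; inactive means neither criterion met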
PDI inh = PDI (human) enzyme inhibition. PDI insulin aggregation turbidity, A650, 90 min. inhibition, % at 10 µM. actives 0.052% (n = 350,000). AID 588391;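 active means mean inhibition across replicates of 30% or more, whatever share of single replicates reach that level; inconclusive means mean inhibition below 30% while every single replicate reaches 30%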
Target sequence (P07237 whole entry, looked up): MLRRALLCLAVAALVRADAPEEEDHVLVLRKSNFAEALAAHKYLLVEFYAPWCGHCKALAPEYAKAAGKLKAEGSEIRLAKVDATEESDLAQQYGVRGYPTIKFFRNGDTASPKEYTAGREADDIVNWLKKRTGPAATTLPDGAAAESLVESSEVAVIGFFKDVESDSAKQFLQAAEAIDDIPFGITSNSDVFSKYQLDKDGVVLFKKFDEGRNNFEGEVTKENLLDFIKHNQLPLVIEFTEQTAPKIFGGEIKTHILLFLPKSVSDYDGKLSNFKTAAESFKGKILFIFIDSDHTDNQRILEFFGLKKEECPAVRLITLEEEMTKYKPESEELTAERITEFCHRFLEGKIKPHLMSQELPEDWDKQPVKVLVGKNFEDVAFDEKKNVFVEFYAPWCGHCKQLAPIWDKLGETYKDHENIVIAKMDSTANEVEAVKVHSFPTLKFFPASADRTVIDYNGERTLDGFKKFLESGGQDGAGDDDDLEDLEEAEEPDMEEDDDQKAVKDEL
Cneo AK release = Cryptococcus neoformans lysis via adenylate kinase release; C. neoformans lysis, adenylate kinase release luminescence, 4 h; normalised: neutral wells 0, clomiphene wells 100; lysis activity, % at 15 µM; actives 0.2% (n = 360,000); AID 651654;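 active means mean lysis activity across replicates of at least 80%, whatever share of replicates individually reach that level; inactive means mean lysis activity below 80%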
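Schedule: static 4 h at 37 °C with compound, 1 h detection; system: C. neoformans cells; benchmarks: Clomiphene as positive control; buffer or medium: fresh YPD medium; measure: luminescence rise reflecting yeast cell lysis; measured by: luminescent adenylate kinase detection reagent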
F508del corr = CFTR F508del correction in bronchial cells. actives 0.36% (n = 350,000). CFBE cells, YFP halide quenching; stimulated with forskolin plus potentiator P3; % fluorescence drop versus neutral controls. activity (quench increase), % at 7.58 µM;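 active means mean added fluorescence quench of at least 8% versus neutral control, with both replicates also reaching 8%; inconclusive means only one of the mean or replicate conditions met; inactive means mean below 8% and not both replicates reaching 8%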;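 further: cells transiently co-express mutant CFTR-F508del with the halide-sensitive YFP; corrector assay measuring rescue of mutant channel to the surface after 24 h compound exposure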
Starred values were filed as active, the others as inactive; ? = inconclusive; · = not tested or not shown; ! = not active in a repeat.

SMILES	Statin myotox sup	DENV2 CPE	ERp5 block	PDI inh	Cneo AK release	F508del corr
COc1ccc(-c2csc(NC(=S)NC(=O)/C=C/c3ccco3)n2)cc1Br	-48	-4	-19	-15	0	9.4*
COc1ccc(NC(=O)N(C)C[C@H]2Oc3ccc(NC(=O)Cn4cnnn4)cc3CC(=O)N([C@@H](C)CO)C[C@@H]2C)cc1	-14	56*	-2	·	2	5
COc1cccc(NC(=O)N2CC(=O)N3[C@H](C2)[C@@H](c2ccc(C4=CCCC4)cc2)[C@@H]3CO)c1	·	?	4	·	·	0
CCOC(=O)N(C)C[C@@H]1OCc2cnnn2CCCC(=O)N([C@@H](C)CO)C[C@@H]1C	-7	70*!	1	-3	0	-2
C[C@@H]1CCCCO[C@H](CN(C)C(=O)C2CCCCC2)[C@@H](C)CN([C@@H](C)CO)C(=O)c2cc(NC(=O)Nc3ccc(F)cc3)ccc2O1	·	47*	4	·	-3	2
CCNc1nc(NCC)nc(Nn2cnnc2)n1	99*	-2	-4	-4	-4	-2
Cc1ccc(S(=O)(=O)Nc2cccc3c2O[C@@H](CN(C)CC2CCCCC2)[C@@H](C)CN([C@@H](C)CO)C3=O)cc1	-23	8	1	·	-2	-1
CC1(C)C[C@H]2C3=CCC4[C@@]5(C)CC[C@H](O)[C@](C)(CO)C5CC[C@@]4(C)[C@]3(C)CC[C@@]2(C)[C@H](O)[C@@H]1O (stereo not given in full)	-1	7	-4	·	0	0
CCOC(=O)C1(Cc2ccccc2)NC(c2ccccc2F)C2C(=O)N(CC)C(=O)C21 (stereo not given)	·	·	·	-1	-1	·
Cc1ccc(CNC(=O)C23CN(Cc4ccccc4)CC2C(c2ccc([N+](=O)[O-])cc2)=NO3)cc1 (stereo not given)	92*	·	3	17	-1	4
CCC(=O)Nc1ccc2c(c1)OC[C@@H](C)N(C(=O)COC)C[C@H](C)[C@@H](OC)CN(C)C2=O	-3	·	·	·	·	-1
COc1ccc(NC(=O)N(C)C[C@H]2Oc3c(NC(=O)Nc4ccc5c(c4)OCO5)cccc3C(=O)N([C@@H](C)CO)C[C@H]2C)cc1	2	-12	12	·	-1	0
Cc1noc(C)c1NC(=O)Nc1ccc2c(c1)C(=O)N(C)[C@@H]1CC[C@H](CC(=O)N[C@H]3CCN(Cc4ccccc4)C3)O[C@@H]1CO2	47	-1	-3	·	100*	3
FC(F)(F)c1cccc(-c2cc3nc(NCCCn4ccnc4)ccn3n2)c1	9	-3	-4	-5	7	0
CC(=O)N(C)C[C@H]1Oc2ncc(-c3ccc(F)cc3)cc2C(=O)N([C@@H](C)CO)C[C@H]1C	1	10	2	·	5	-2
Cc1noc(C)c1S(=O)(=O)Nc1ccc2c(c1)C(=O)N([C@H](C)CO)C[C@H](C)[C@H](CN(C)C(=O)C1CCCCC1)OCCCC[C@@H](C)O2	·	47*	3	·	6	0
C[C@@H]1CN([C@H](C)CO)C(=O)c2cc(NC(=O)CCC(F)(F)F)ccc2O[C@@H](C)CCCCO[C@H]1CN(C)C(=O)NC1CCCCC1	-15	-4	-5	·	1	-3
O=C(C[C@@H]1C[C@H]2c3cc(NC(=O)C4CCOCC4)ccc3O[C@H]2[C@@H](CO)O1)NCc1ccccc1	-5	2	0	·	-1	1
C[C@@H]1CN([C@H](C)CO)C(=O)c2cc(C3=CCCCC3)cnc2O[C@H]1CN(C)C(=O)CN1CCOCC1	9	7	3	·	1	-2
O=C(C[C@@H]1CC[C@@H](NC(=O)C2CC2)[C@@H](CO)O1)Nc1nccs1	-2	9	1	·	2	-1
COc1ccc2ccccc2c1CNCc1ccc(C)cc1	-35	-9	3	0	-3	1
O=C(COC(=O)Cn1nnc(-c2ccccc2)n1)Nc1ccccc1Br	100*	-13	3	-3	-1	-6
c1ccc(CCNc2nc(-c3ccccn3)nc3ccccc23)cc1	·	-15	-2	1	1	13*
C[C@@H]1CCCCO[C@@H](CN(C)C(=O)CCCN(C)C)[C@H](C)CN([C@@H](C)CO)C(=O)c2cc(NS(=O)(=O)c3cccs3)ccc2O1	·	·	-2	·	-2	0
Cc1ccc2c(COC(=O)CNC(=O)c3ccccc3)cc(=O)oc2c1	·	118*	8	-10	·	2
[N-]=[N+]=CC(=O)c1ccnc(C(=O)C=[N+]=[N-])c1	94*	·	·	-4	-1	·
C[C@@H]1CN([C@@H](C)CO)C(=O)CCCn2nncc2CO[C@H]1CN(C)C(=O)Nc1ccccc1	0	31*	2	·	0	0
CCCNC(=O)[C@H]1[C@H](CO)[C@H]2Cn3c(cccc3=O)[C@@H]1N2S(=O)(=O)c1ccccc1C	-3	4	-4	·	-6	-1
